A selection: hits, their analogues and other compounds. The true share with any hit is near 2.2%.
MEX-5 binding: MEX-5 zinc finger RNA-binding disruptors – biochemical, C. elegans, fluorescence polarization, MLPCN library, primary screen. Zinc finger protein mex-5 (Caenorhabditis elegans), Q9XUB2. MEX-5/FITC-TCR2 RNA binding; hits give low values. 0.38% of 300,000 active. activity score (negative = inhibition of binding), % at 10 µM;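 active means inhibition past about -25% in most replicates, and total fluorescence under double the plate's negative control median, limit read from the data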
IMP-1 inh: IMP-1 metallo-beta-lactamase inhibitors, primary screen, biochemical, epi-absorbance readout, Pseudomonas aeruginosa enzyme; purified IMP-1, nitrocefin hydrolysis, epi-absorbance fluorescence; inhibition, % at 5.6 µM; 0.45% of 290,000 active;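 active means inhibition above the mean plus 3 SD of all compounds in the same screening run, cut at about 4.5% in these data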
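Test system: recombinant IMP-1 enzyme, purified / Medium: HEPES buffer pH 7.1 with ZnSO4 and Brij 35 / Doses: single dose, 5.6 µM / Times: 25 °C, 15 min preincubation, 25 min reaction / Detection: Epi-absorbance via hydrolysed-nitrocefin quenching of white-plate fluorescence, 480/530 nm, EDTA stop / Evaluation: percent inhibition from optical density relative to buffer-blank wells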
GLD-1 TGE inh: GLD-1/TGE RNA complex disruptors, primary screen, biochemical, fluorescence polarization; AID 2280, 2010; 0.44% of 320,000 active; purified GLD-1 + fluorescein TGE RNA; inhibition, % at 5.96 µM; Female germline-specific tumor suppressor gld-1 (Caenorhabditis elegans), Q17339;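 active means percent inhibition above a per-plate cutoff, the plate mean of test compounds plus 3 SD, cut at about 30% in these data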
Target sequence (Q17339 whole entry, looked up): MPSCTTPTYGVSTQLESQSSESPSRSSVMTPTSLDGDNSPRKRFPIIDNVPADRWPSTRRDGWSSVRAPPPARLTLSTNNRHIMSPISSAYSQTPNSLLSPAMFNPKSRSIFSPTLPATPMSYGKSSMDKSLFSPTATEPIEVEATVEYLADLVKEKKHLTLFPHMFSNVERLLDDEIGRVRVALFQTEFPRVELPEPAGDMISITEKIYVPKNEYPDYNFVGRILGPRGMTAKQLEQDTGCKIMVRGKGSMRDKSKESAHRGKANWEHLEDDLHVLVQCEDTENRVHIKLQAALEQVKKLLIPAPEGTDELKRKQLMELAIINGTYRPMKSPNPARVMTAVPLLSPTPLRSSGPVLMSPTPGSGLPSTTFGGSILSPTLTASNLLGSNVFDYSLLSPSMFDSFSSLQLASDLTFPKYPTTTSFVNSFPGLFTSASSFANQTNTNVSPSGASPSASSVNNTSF
EBV gp42 block: Epstein-Barr virus gp42 inhibitors, primary screen, biochemical, uHTS, fluorescence polarization. Fluorescence polarization binding assay, mP read-out. AID 1085, 2008. Glycoprotein 42 (Epstein-Barr virus (strain AG876)), Q1HVG2. inhibition, % (tested at 21.74 µM). 0.42% of 220,000 active; in the data active means inhibition above about 50%
Bcl-xL primary: inhibitors of human Bcl-xL, primary screen, biochemical, fluorescence polarization, HTS. inhibition, % at 10.9 µM. GST-Bcl-xL / FITC-Bim BH3 peptide fluorescence polarization. 0.7% of 320,000 active. AID 2129, 2009. Bcl-2-like protein 1 (Homo sapiens), Q07817;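 active means inhibition above the mean of all tested compounds plus 3 SD, cutoff set per campaign, cut at about 30% in these data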;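 further: inhibitors lower millipolarization by displacing the labeled peptide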
VIM-2 inh: VIM-2 metallo-beta-lactamase inhibitors, primary screen, biochemical, epi-absorbance readout, Pseudomonas aeruginosa enzyme; purified VIM-2, nitrocefin hydrolysis, epi-absorbance fluorescence; inhibition, % at 5.6 µM; 0.89% of 290,000 active; AID 1527, 2009;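 active means inhibition above the mean of all tested compounds plus 3 SD, cutoff set per screening run, cut at about 7.5% in these data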;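 further: red hydrolysis product quenches plate fluorescence so inhibitors raise well fluorescence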
GLD1 RNA confirm: GLD-1/TGE RNA binding inhibitors, retest, confirmation, biochemical, fluorescence polarization, triplicate; shares compounds with GLD-1 TGE inh; GLD-1/FL-TGE RNA fluorescence polarization; inhibition, % at 5.96 µM; 10% of 550 active;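 active means average inhibition across triplicates above the hit cutoff set in the primary screen, cut at about 32% in these data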
Each line names hits and unclear results; the compound was inactive in the other large screens (follow-up assays come after a bar, where shown).

Cc1ccc(CNC(=O)c2cccc3c2C(=O)c2ccc(N4CCOCC4)cc2S3(=O)=O)cc1	none (no result: MEX-5 binding, IMP-1 inh, EBV gp42 block, VIM-2 inh)
CCN1C(=O)N/C(=C/c2ccc(C)o2)C1=O	GLD-1 TGE inh 43 | GLD1 RNA confirm inactive
CCOc1ccc(OCC)c(NC(=O)CN2CCN(CC(=O)NC(C)C)CC2)c1	none (no result: EBV gp42 block)
C=CCN1CN(S(=O)(=O)c2cccc(Cl)c2)c2nc3ccccc3nc21	GLD-1 TGE inh 45, Bcl-xL primary 34 (no result: EBV gp42 block) | GLD1 RNA confirm inactive
CC(=O)Nc1ccc2nc3ccccc3nc2c1	GLD-1 TGE inh 48, Bcl-xL primary 59 | GLD1 RNA confirm 34
CCn1cc(C(=O)NCCCOC)c(=O)c2cc(S(=O)(=O)N3CCC(C)CC3)ccc21	none (no result: EBV gp42 block)
COC(=O)c1coc(-c2ccc(C)cc2)c1C(=O)OC	none
CCCCCC(=O)Nc1nc(C)c(-c2csc(Nc3ccc(Cl)cc3)n2)s1	none
CC1=NN(C(N)=S)C(=O)C1N=Nc1cccc(Cl)c1 (stereo not drawn)	none (no result: EBV gp42 block)
COc1cccc(OCCNc2cc(N3CCCCC3)ccc2[N+](=O)[O-])c1	IMP-1 inh 47, GLD-1 TGE inh 59 | GLD1 RNA confirm inactive
O=C(Nc1ccc(Br)cc1)Nc1cnccn1	none (no result: GLD-1 TGE inh, EBV gp42 block, Bcl-xL primary)
Cc1c(OCC(=O)N2C[C@H]3C[C@@H](C2)c2cccc(=O)n2C3)ccc2c3c(c(=O)oc12)CCCC3	none (no result: EBV gp42 block)
CC(=O)N1CC=C2C(C#N)=C(N)C(C#N)(C#N)[C@H](c3ccoc3)[C@H]2C1	GLD-1 TGE inh 31, Bcl-xL primary 44 | GLD1 RNA confirm inactive
Cc1ccc(/C=C2/NC(=O)N(c3ccccc3)C2=O)o1	GLD-1 TGE inh 50 | GLD1 RNA confirm inactive
Cc1cc(NC(=O)Cc2ccccc2)nc2c1c(=O)oc1ccccc12	none
O=C(NCc1cccc(F)c1)c1cccc2c1C(=O)c1ccc(N3CCOCC3)cc1S2(=O)=O	none (no result: MEX-5 binding, IMP-1 inh, EBV gp42 block, Bcl-xL primary, VIM-2 inh)
Clc1cccc(C2Nc3cccc4cccc(c34)N2)c1	GLD-1 TGE inh 32 (no result: EBV gp42 block) | GLD1 RNA confirm inactive
COc1ccc(CCNCC(O)COc2c(C)cccc2C)cc1OC (stereo not drawn)	none (no result: GLD-1 TGE inh, EBV gp42 block, Bcl-xL primary)
CN1CCN(c2nc3ccccc3nc2C(C#N)S(=O)(=O)c2ccccc2)CC1 (stereo not drawn)	none
COc1ccc(CN2C(=O)CN=C2Nc2cc(C)ccc2C)cc1	GLD-1 TGE inh 33 | GLD1 RNA confirm inactive
CC1(C)CC(OC(=O)c2ccco2)CC(C)(C)N1O	GLD-1 TGE inh 35, Bcl-xL primary 43 | GLD1 RNA confirm inactive
Cc1onc(-c2ccccc2)c1C(=O)OCC(=O)NCc1ccc(F)cc1	GLD-1 TGE inh 31 | GLD1 RNA confirm inactive
CCOC(=O)C1=C(CC)OC(N)=C(C#N)C1c1ccc(OC)cc1OC (stereo not drawn)	none
CC(C)(C)c1ccc(NC(=O)c2cc[n+]([O-])cc2)cc1	none (no result: EBV gp42 block)
NS(=O)(=O)c1ccc(CCNC(=O)c2ccc(OCC3CCCO3)cc2)cc1 (stereo not drawn)	none (no result: EBV gp42 block)
Cc1ccc(S(=O)(=O)N(CC(=O)Nc2cccc(C)c2C)C(=O)N2CCN(C)CC2)cc1	none (no result: IMP-1 inh, GLD-1 TGE inh, EBV gp42 block, Bcl-xL primary, VIM-2 inh)
COc1ccc(NC(=O)Cc2ccccc2)cn1	GLD-1 TGE inh 36, Bcl-xL primary 38 | GLD1 RNA confirm 35
C(=Nc1cccc2c(N=Cc3ccco3)cccc12)c1ccco1	IMP-1 inh 16, GLD-1 TGE inh 43, Bcl-xL primary 82 | GLD1 RNA confirm inactive
COC(=O)c1cc2c(C)cc3ccc(C)cn3c-2c1C(=O)OC	GLD-1 TGE inh 55, EBV gp42 block 88, Bcl-xL primary 93 | GLD1 RNA confirm 41

Screening data as filed in PubChem.
